High-throughput results deposited in PubChem by several laboratories.
Most compounds without a hit are left out; they make up all but 2.3% or so of the library.
STAT1 inh: STAT1 signaling inhibitors, primary screen, cell-based, HTS, luciferase reporter. inhibition, % at 5.5 µM. NIH 3T3 STAT1-luciferase reporter, IFN-gamma, luminescence. 0.35% of 200,000 active;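 active = inhibition above a set limit, the mean inhibition across all tested compounds plus 3 SD, cut at about 34% in these data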;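 note: 0% = IFN-gamma with DMSO and 100% = IFN-gamma with 300 µM nifuroxazide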
STAT3 activator: IL-6 driven STAT3 reporter potentiators, primary screen, U3A cells, luciferase, luminescence, MLSCN library. IL-6 STAT3-luciferase reporter; 100% = signal with IL-6 EC80 alone. activation (% of control), % at 5.6 µM. 0.91% of 190,000 active. AID 871, 2007;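 active = activation above the screen-wide mean of compound activation plus 3 SD, cut at about 130% in these data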;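 note: 0% = background luminescence of wells with medium and substrate only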
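Test system: STAT3-luciferase reporter U3A cells; Detection: reporter luminescence signal; Times: 1 h compound pre-exposure, 6 h IL-6 stimulation, 37 °C; Benchmarks: IL-6-only high control; Also added: IL-6 stimulus at 33 ng/mL final.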
STAT3 inh: IL-6 driven STAT3 reporter inhibitors, primary screen, U3A cells, luciferase, luminescence, MLSCN library. IL-6 STAT3-luciferase reporter; host cell line lacks STAT1. inhibition, % at 5.5 µM. 0.89% of 190,000 active;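 active = inhibition above the mean inhibition across all screened compounds plus 3 SD, cut at about 44% in these data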;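 note: 0% = DMSO only wells and 100% = 100 µM nifuroxazide control wells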
TRAIL sens C8: viability loss with TRAIL in NB7+C8 cells, primary screen, TRAIL sensitizer project, cell-based, ATPlite luminescence | 1% of 360,000 active | inhibition (viability loss, TRAIL sensitization), % at 10 µM;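 active = compounds causing at least 50% loss of cell viability in the single-dose screen, relative to plate controls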
PPC-1+TRAIL kill: compounds killing PPC-1 cancer cells with TRAIL present, primary screen, TRAIL potentiator project, ATPLite luminescence, uHTS; PPC-1 cells + TRAIL, ATPLite viability luminescence; cell killing (% activity), % at 4 µM or 5 µM; 0.41% of 220,000 active;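 active = cell killing above 50% in the first pass at 4 µM, then a duplicate retest at 5 µM averaging 50% or more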;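 note: plate controls were cells with TRAIL plus DMSO for no effect and medium-only wells lacking cells for full effect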
HSP90 refold inh: HSP90 inhibitors, primary screen, cell lysate, luminescence | Heat shock protein HSP 90 (rabbit reticulocyte lysate; luciferase refolding) | Rabbit reticulocyte lysate, luciferase refolding luminescence, 3 h | inhibition, % at 5.6 µM | 0.91% of 290,000 active | AID 1789, 2009;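 active = inhibition above the screen-wide mean plus 3 SD, computed separately per campaign, cut at about 16% in these data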;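 note: 0% = DMSO wells and 100% = 60 µM geldanamycin wells; inhibitors lower the luminescence because luciferase stays unfolded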
* = called active by the depositor; . = no result shown.

SMILES | STAT1 inh | STAT3 activator | STAT3 inh | TRAIL sens C8 | PPC-1+TRAIL kill | HSP90 refold inh
Nc1nc(CCl)nc(Nc2cccc3ccccc23)n1 | . | . | . | 95* | 27 | 1
Cn1c(COc2ccc(Br)cc2)nnc1SC1CCc2ccccc2C1=O (stereo not given) | 3 | 133* | -42 | -11 | 3 | 2
Cc1cc(C)c2nc(C)cc(N/N=C/c3ccc(O)cc3)c2c1 | . | . | . | 81* | . | 2
COc1ccc(S(=O)(=O)N2CCOCC2)cc1NC(=O)CN1C(=O)NC(C)(C2CC2)C1=O (stereo not given) | . | . | . | -7 | . | .
Cc1cc(NC(=O)c2ccccc2F)cc(C)c1OCC(=O)N1CCOCC1 | . | . | . | 16 | . | -3
Fc1ccc(N2C(=S)SC(=Nc3ccccc3)C2=Nc2ccccc2)cc1 | . | . | . | 18 | . | .
Cc1c(NC(=O)COC(=O)c2cc(-c3ccc(-c4ccccc4)cc3)nc3ccccc23)c(=O)n(-c2ccccc2)n1C | -51 | 105 | -11 | 87* | 81* | -3
C#CCOCCOCCOCCNc1nc(N2CCN(C(=O)CCCCCCCCCCNC(=O)[C@H](CCCCN)n3cc(C[C@@H](C)CC)nn3)CC2)nc(N2CCN(C(=O)CCCCCCCCCCNC(=O)[C@@H]([C@H](C)O)n3cc(C)nn3)CC2)n1 | . | . | . | 96* | . | .
CCCCn1c(SCC(=O)Nc2nnc(CC)s2)nc2c1c(=O)n(C)c(=O)n2C | -2 | 92 | 13 | 64* | 19 | -1
C(=C\c1nnc2c3ccccc3ncn12)/c1ccccc1 | -54 | 145* | -49 | 12 | 36 | 1
Cc1csc(NC(=S)NC(=O)c2ccccc2)n1 | . | . | . | 72* | . | -2
CCCCOC(=O)c1ccc(Nc2ncnc3nc[nH]c23)cc1 | -2 | 96 | 4 | 11 | 29 | -5
O=C1Nc2ccccc2/C1=N\N=C\c1ccc(O)c(O)c1 | . | . | . | 57* | 30 | -2
Cc1ccc(-n2nnc3c(=O)n(CC(=O)OCc4ccccc4)cnc32)cc1 | 2 | 102 | 3 | -7 | -1 | 5
CCN(CC)S(=O)(=O)c1cccc(-c2nnc(SCCCC(=O)c3ccc(F)cc3)o2)c1 | -6 | 104 | -1 | 11 | 13 | 6
CCCc1ccc(OCc2ccc(C(=O)N3CCCC3)o2)cc1 | . | . | . | -1 | . | 17*
Cc1cccc(/C=N\NC(=O)c2ccc(Cl)cc2)c1O | -62 | 87 | 18 | 55* | 34 | 3
COCC(C)n1c(SCC(=O)NC2CCCCC2)nc2ccccc2c1=O (stereo not given) | . | . | . | -8 | . | .
Cc1ccc(C(=O)COC(=O)COc2ccccc2O)cc1C | . | . | . | -3 | . | .
Cc1nnc(NC(=O)c2cccc(S(=O)(=O)N(C)c3cccc(Cl)c3)c2)s1 | . | . | . | 3 | . | .
COc1cccc(Nc2ccc(N3CCCCC3)cc2)c1OC | . | . | . | 38 | . | .
CN(CC(=O)Nc1nc2ccccc2s1)S(=O)(=O)c1ccc(Br)cc1 | -10 | 134* | -40 | 1 | 19 | 1
CC1CC(C)CN(C(=O)c2cccc(S(=O)(=O)N(C)c3ccccc3)c2)C1 (stereo not given) | . | . | . | 25 | . | .
COC(=O)c1ccccc1NS(=O)(=O)c1ccc(F)cc1 | 4 | 103 | -1 | 11 | 28 | -2
COc1ccccc1C=C1CCc2ccccc2C1=O | . | . | . | 77* | . | .
SMILES | STAT1 inh | STAT3 activator | STAT3 inh | TRAIL sens C8 | PPC-1+TRAIL kill | HSP90 refold inh
CN1C(=O)CC(C(=O)O)SC1=Nc1cc(Cl)c(O)c(Cl)c1 (stereo not given) | -2 | 98 | 8 | 4 | 9 | 4
CC(C)c1ccc2[nH]c(O)c(N=NC(=O)c3cccc(S(=O)(=O)Nc4cccc(Cl)c4)c3)c2c1 | . | . | . | 50* | 6 | -6
COc1ccc(OCC(=O)NCC(c2cccs2)N2CCOCC2)cc1 (stereo not given) | . | . | . | -13 | . | .
CCN1/C(=C/c2cccc[n+]2C)Sc2ccc(OC)cc21 | . | . | . | 54* | . | 1
CCC(=O)Nc1ccc(-c2ccc(N3CCC(C)CC3)nn2)cc1 | . | . | . | 14 | . | 3
COc1cccc(/C=C2\SC(=S)N(CCCC(=O)N(CCO)c3ccccc3)C2=O)c1 | . | . | . | 61* | . | 3
O=C(NC12CC3CC(CC(C3)C1)C2)c1ccc(-c2cccc(Cl)c2)o1 | -72 | 113 | -12 | 16 | 6 | 17*
c1cc(-n2nnc3cnccc32)ccn1 | . | . | . | -17 | -11 | -5
O=C(NCCc1c[nH]c2ccccc12)c1cnc2sccn2c1=O | -30 | 135* | -31 | 16 | 13 | -2
NNc1nc2c(F)cccc2s1 | -51 | 152* | -56 | -9 | 24 | 6
c1ccc2c(-c3nc(-c4ccncc4)no3)cccc2c1 | -32 | 136* | -37 | -1 | 16 | -1
CN1CCN(c2ccccc2NC(=S)NC(=O)c2cc3ccccc3o2)CC1 | . | . | . | 9 | . | -1
O=c1[nH]c(CCl)nc2cc(-c3ccc(F)cc3)sc12 | . | . | . | 81* | . | 16
CCN(CC)CCNC(=O)c1cn(CC)c2ccc(S(=O)(=O)N3CCOCC3)cc2c1=O | . | . | . | -5 | . | 2
O=C(COC(=O)c1nsc(Cl)c1Cl)NC1CCCCC1 | . | . | . | -8 | . | -4
Cc1ccc2nc(-c3ccc(NC(=O)C(C)Sc4nncs4)cc3)sc2c1 (stereo not given) | . | . | . | 52* | . | .
Cn1c(-c2ccccc2)cc(=O)c2ccccc21 | 0 | 102 | 4 | 18 | 10 | -2
COc1cc2c(cc1NC(=O)C(C)N1CCN(S(=O)(=O)c3ccc(C)c(C)c3)CC1)oc1ccccc12 (stereo not given) | 1 | 102 | -3 | -21 | 7 | 2
COc1cccc(C2c3[nH]c4ccccc4c3CCN2C(=O)Cn2cncn2)c1OC (stereo not given) | 4 | 130 | -32 | -2 | . | -1
